# Experimental data reported in ChEMBL document CHEMBL1135935, “Halogenated diazirines as photolabel mimics of the inhaled haloalkane anesthetics” (J Med Chem, 2002).
# Tests used:
# [1] = Dissociation constant for a single binding site
# Outline: (§1)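 Bovine serum albumin (10 mg/mL) was pre-equilibrated with ~5 mCi tritiated water in 1 M GdnCl, 0.1 M NaH2PO4 pH 8.5 for ≥18 h at room temperature. Exchange-out ran with compound present. Aliquots were taken at timed intervals over ≥6 h, precipitated in ice-cold 10% TCA, filtered, and counted by scintillation. PFR came from the last 3–5 shared hydrogens. KD was derived from PFr = 1 + ([compound]/KD)^n.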
# [2] = Effective concentration for tadpole immobility (less potent); format: functional, frog
# Outline: (§2)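 Tadpoles were exposed to compound in pond water and scored for loss of righting reflex over 5 min. They were then moved to fresh pond water and watched for recovery, intermittently for 3 h. EC50 values are estimates within 2-fold.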
# Albumin = Albumin (Homo sapiens, UniProt P02768); experiment: Inhibitory concentration bound to tryptophan containing region of Serum albumin in fluorescence quenching
# Sequence of Albumin (P02768 whole entry): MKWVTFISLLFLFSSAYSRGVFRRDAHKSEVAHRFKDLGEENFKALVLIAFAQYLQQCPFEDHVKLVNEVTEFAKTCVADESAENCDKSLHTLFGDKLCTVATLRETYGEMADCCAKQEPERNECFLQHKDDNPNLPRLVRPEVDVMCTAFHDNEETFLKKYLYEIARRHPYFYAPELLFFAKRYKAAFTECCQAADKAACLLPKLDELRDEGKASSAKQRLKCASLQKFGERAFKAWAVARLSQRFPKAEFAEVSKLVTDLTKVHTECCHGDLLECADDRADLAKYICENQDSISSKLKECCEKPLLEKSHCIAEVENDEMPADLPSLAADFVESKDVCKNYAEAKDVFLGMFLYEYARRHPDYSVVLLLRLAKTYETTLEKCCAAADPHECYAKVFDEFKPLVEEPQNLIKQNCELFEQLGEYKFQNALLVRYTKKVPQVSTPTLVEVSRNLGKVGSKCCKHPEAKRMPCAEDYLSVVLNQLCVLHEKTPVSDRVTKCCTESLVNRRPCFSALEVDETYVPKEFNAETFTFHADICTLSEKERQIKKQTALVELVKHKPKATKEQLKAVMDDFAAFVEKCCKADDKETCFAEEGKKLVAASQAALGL
# Outline: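 Increasing compound concentrations were added from stock buffer solutions to ~2 µM human serum albumin, which has a single Trp-214. The cuvette was kept air-free. Excitation was 295 nm with emission scanning at room temperature. Fluorescence maxima were corrected for inner-filter effects, and EC50 and Hill slope were derived.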
# [3] = Effective concentration for tadpole immobility after 5 min (slow recovery); format: functional, frog; conditions: Amphibia, read-out: ED50 (the source's name); outline: as §2
# [4] = (§3) Effective concentration to potentiate GABA responses; format: functional
# Outline: (§4)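 Stage V–VI Xenopus oocytes were defolliculated with collagenase and injected with 1–2 ng of each subunit cRNA in a 1:1 ratio. They were kept in ND96 with 50 µg/mL gentamicin at 18 °C for 3–5 days. Voltage-clamp recording was done under continuous ND96 superfusion (pH 7.5).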
# [5] = Dissociation constant for a single binding site at 5 mM concentration; outline: as §1
# [6] = Effective concentration for rapid onset of reversible immobility (tadpole) at about 0.1 mM; format: functional, frog; outline: as §2
# [7] = as §3; format: functional; outline: as §4; remark: listed apart in the source
Compound,Kd [1] [µM],EC50 [2] [mM],IC50 (Albumin) [mM],EC50 [3] [µM],ED50 [4] [µM],Kd [5] [mM],EC50 [6] [µM],EC50 [7] [µM]
FC(Cl)C(F)(F)C1(F)N=N1 (configuration not stated),4800,2.5,2.2,–,–,–,–,–
FC(F)(F)C(Cl)Br (configuration not stated) [HALOTHANE],900,–,2.9,–,–,–,–,–
FC(F)(F)C1(Br)N=N1,5600,–,0.4,–,–,–,–,–
FC(Cl)C(F)(F)C1(Br)N=N1 (configuration not stated),600,–,0.7,300,80,–,–,–
[N-]=[N+]=CC(F)(F)F,–,–,1.2,–,–,1.3,–,–
FC(F)(C(Cl)Br)C1N=N1 (configuration not stated),200,–,0.8,–,–,–,100,50
